The values below come from ChEMBL document CHEMBL1128228, “2,3-Dihydro-1-benzofuran-5-ols as analogues of alpha-tocopherol that inhibit in vitro and ex vivo lipid autoxidation and protect mice against central nervous system trauma” (J Med Chem, 1995).

As a reminder, the pIC50 is the negative decadic logarithm of the IC50, by convention in mol/L. A higher pIC50 goes with a small IC50. As usually defined, the inhibition in vivo is the percentage by which the read-out fell short of the control. Higher therefore signals a strong effect.

Test [1] is filed under the species Rattus norvegicus. The test is described as follows: In vitro inhibition of lipid autoxidation (TBARS formation) of rat brain homogenate. In kind it is functional. Summed up:
(§1)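 Rat brain homogenate was incubated at 37 °C for 30 min, and TBARS formation was measured. The value is the concentration giving 50% inhibition, as mean ± SD with the number of experiments given.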

A short description of test [2]: O2 scavenging reaction rate constant for competition with nitro-blue tetrazolium of superoxyl radicals formed by xanthine oxidase in the presence of xanthine;No reaction. The class given is functional.
For test [3], the system named is Mus musculus. Kind of test: Ex vivo inhibition of mouse brain lipid autoxidation after 1 hr by 20 umol/kg subcutaneous administration. In kind it is functional. The following applies: sc. Summed up: (§2)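 Male CD1 mice (30 g, five per group) were given 20 μmol/kg sc or saline and killed 1 h later. Brains were frozen in liquid N2, stored at -80 °C, then homogenized 1/19 w/v in ice-cold water. Homogenate (10 mg tissue) was incubated in 20 mM KH2PO4 pH 7.3 with 0.14 M KCl (final) at 37 °C for 30 min. Unincubated samples gave basal TBARS.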

Test [4] is filed under the species Rattus norvegicus. Kind of test: In vitro lipid autoxidation (TBARS formation) in rat brain homogenate; no inhibition. In kind it is functional. Summed up:
as §1

In test [5] the test system is Mus musculus. Kind of test: […] fter 1 hr by 20 umol/kg subcutaneous administration. The class given is functional, organism-based. Put shortly:
(§3)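 Mouse brain homogenates taken 1 h after 20 μmol/kg sc were diluted in methanol containing 2% ascorbic acid and centrifuged. Supernatant was run on a C8 column with isocratic 0.1 M phosphate/50–75% methanol. Detection was electrochemical at 0.6 V. Results are nmol/g, mean ± SD, five mice per group.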

In test [6] the test system is Mus musculus. Kind of test: Ex vivo inhibition of mouse brain lipid autoxidation after 1 hr by 1 umol/kg subcutaneous administration. The class given is functional. The following applies: sc.
A short description of test [7]: Superoxyl radical (O2) scavenging reaction rate constant in competition with nitro-blue tetrazolium of superoxyl radicals formed by xanthine oxidase in the presence of xanthine. The class given is functional.
The species entered for test [8] is Mus musculus. The test is described as follows: Percentage number of paraparetic mice 1 hr after concussive head injury. The class given is functional. Put shortly:
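Mice were dosed 12 mg/kg sc 30 min before concussive head injury, a blow of measured severity. At 1 h a blinded string test counted mice unable to raise their hind limbs onto a horizontal string as paraparetic. Groups had 20–25 mice and were compared with saline by χ-square.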

The test system of test [9] is Mus musculus. The test is described as follows: Ex vivo inhibition of mouse brain lipid autoxidation after 1 hr by 20 umol/kg subcutaneous administration; no inhibition. The class given is functional, organism-based. Summed up: as §2
The subject of test [10] is Mus musculus. The test is described as follows: Mouse brain drug concentration after 1 hr of 20 umol/kg subcutaneous administration. In kind it is functional, organism-based. Put shortly:
as §3

pIC50: −log10 of the molar value. Calls of active or inactive are those of the source. The rule behind the calls is not given here.

`Cc1c(C)c2c(c(C)c1O)CC[C@@](C)(CCC[C@H](C)CCC[C@H](C)CCCC(C)C)O2` [ALPHA-TOCOPHEROL] had a pIC50 in test [1] (Rattus norvegicus, Brain) of 4.85.

For `CC(=O)OCCN1CCN(CC2c3c(C)c(OC(C)=O)c(C)c(C)c3OC2(C)C)CC1` (stereo not drawn), the Rate constant entry in test [2] is “inactive”. In test [3], this molecule showed an inhibition in vivo at 20 µmol/kg of 35%. For the same molecule, in test [4], the IC50 entry was “Not Active”. This molecule gave a Concentration in [5] of 5.7 nM/g.

`Cc1c(C)c2c(c(C)c1O)C(CN1CCCCC1)C(C)(C)O2` (stereo not drawn) had a pIC50 in [1] (Rattus norvegicus, Brain) of 6.40. This molecule had an inhibition in vivo at 1 µmol/kg in [6] of 50%. Further, the Rate constant in [7] amounted to 90000 M⁻¹ s⁻¹.

In [3], `CC(=O)Oc1c(C)c(C)c2c(c1C)C(CN1CCN(C)CC1)C(C)(C)O2` (stereo not drawn) displayed an inhibition in vivo at 20 µmol/kg of 57%. In [4], the IC50 entry is “Not Active”. This molecule yielded a Concentration in test [5] of 7.2 nM/g.

In the case of `Cc1c(C)c2c(c(C)c1O)CCC(C)(CC[N+](C)(C)C)O2.Cc1ccc(S(=O)(=O)[O-])cc1` (stereo not drawn), in [8], the Paraparetic mice came to 40%. In test [1] (Rattus norvegicus, Brain), this molecule gave a pIC50 of 5.70. Besides, the Rate constant in [7] is 24000 M⁻¹ s⁻¹.

For the molecule `Cc1c(C)c2c(c(C)c1O)C(C(=O)N1CCN(CCO)CC1)C(C)(C)O2` (stereo not drawn), in test [1] (Rattus norvegicus, Brain), the pIC50 was 4.72. For the same molecule, the Rate constant in test [7] is 43000 M⁻¹ s⁻¹.

Turning to `Cc1c(C)c2c(c(C)c1O)C(CN(C)C)C(C)(C)O2` (stereo not drawn), the pIC50 in [1] (Rattus norvegicus, Brain) was 6.15. In test [9], the inhibition result is “inactive”. Moreover, the Rate constant in [7] stood at 150000 M⁻¹ s⁻¹.

Consider `Cc1c(C)c2c(c(C)c1O)C(C(=O)OCCN1CCN(C)CC1)C(C)(C)O2` (stereo not drawn), for which the pIC50 in [1] (Rattus norvegicus, Brain) was 5.41. In [3], this molecule came in with an inhibition in vivo at 20 µmol/kg of 10%.

In test [1] (Rattus norvegicus, Brain), `Cc1c(C)c2c(c(C)c1O)C(CO)C(C)(C)O2` (stereo not drawn) had a pIC50 of 5.59. Also, the Rate constant in [7] was found to be 140000 M⁻¹ s⁻¹.

As to `Cc1c(C)c2c(c(C)c1O)CCC(C)(CCN(C)C)O2` (stereo not drawn), the pIC50 in test [1] (Rattus norvegicus, Brain) was 6.15. Moreover, in test [3], the inhibition in vivo at 20 µmol/kg amounted to 16%. Also, the Rate constant in test [7] amounted to 27000 M⁻¹ s⁻¹.

In [1] (Rattus norvegicus, Brain), `Cc1c(C)c2c(c(C)c1O)C(C(=O)O)C(C)(C)O2` (stereo not drawn) had a pIC50 of 4.57. In addition, the Rate constant in test [7] stood at 67000 M⁻¹ s⁻¹.

In test [10], `Cc1c(C)c2c(c(C)c1O)C(CN1CCN(c3ncccn3)CC1)C(C)(C)O2` (stereo not drawn) gave a Concentration of 0.8 nM/g. Also, the pIC50 in test [1] (Rattus norvegicus, Brain) was 6.40. The inhibition in vivo at 20 µmol/kg in test [3] came to 29%.

On to `Cc1c(C)c2c(c(C)c1O)C(CN1CCN(CCOCCO)CC1)C(C)(C)O2` (stereo not drawn), for which the Concentration in test [10] turned out to be 1.2 nM/g. The molecule also registered a Paraparetic mice in test [8] of 60%. In test [1] (Rattus norvegicus, Brain), this molecule showed a pIC50 of 5.92. In addition, the inhibition result in [9] was “inactive”. In addition, the Rate constant in [7] came out at 85000 M⁻¹ s⁻¹.

`Cc1c(C)c2c(c(C)c1O)C(C[N+](C)(C)C)C(C)(C)O2` (stereo not drawn) gave a pIC50 in [1] (Rattus norvegicus, Brain) of 5.44. In test [7], the Rate constant stood at 49000 M⁻¹ s⁻¹.

Molecule `Cc1c(C)c2c(c(C)c1O)C(CNC(C)C)C(C)(C)O2` (stereo not drawn) had a pIC50 in test [1] (Rattus norvegicus, Brain) of 5.85. The same molecule had an inhibition in vivo at 1 µmol/kg in test [6] of 37%. The Rate constant in [7] came to 330000 M⁻¹ s⁻¹.

`Cc1c(C)c2c(c(C)c1O)C(C(=O)N1CCN(C)CC1)C(C)(C)O2` (stereo not drawn) gave a pIC50 in [1] (Rattus norvegicus, Brain) of 4.92. Moreover, the Rate constant in test [7] was found to be 83000 M⁻¹ s⁻¹.

Take `Cc1c(C)c2c(c(C)c1O)C(CN1CCN(C)CC1)C(C)(C)O2` (stereo not drawn): the Concentration in [10] stood at 7.5 nM/g. The Paraparetic mice in test [8] was found to be 30%. The pIC50 is 6.40 in [1] and 6.35 in test [1] (Rattus norvegicus, Brain). In [3], this molecule displayed an inhibition in vivo at 20 µmol/kg of 63%.

With `Cc1c(C)c2c(c(C)c1O)C(CN1CCN(Cc3ccccc3)CC1)C(C)(C)O2` (stereo not drawn), the Concentration in test [10] amounted to 1.6 nM/g. This molecule had a pIC50 in [1] (Rattus norvegicus, Brain) of 6.52. In test [3], this molecule displayed an inhibition in vivo at 20 µmol/kg of 24%. Moreover, in test [7], the Rate constant is 20000 M⁻¹ s⁻¹.

With `COC(=O)C1c2c(C)c(O)c(C)c(C)c2OC1(C)C` (stereo not drawn), in test [1] (Rattus norvegicus, Brain), the pIC50 is 5.49.

In turn, `Cc1c(C)c2c(c(C)c1O)C(CN1CCN(CCO)CC1)C(C)(C)O2` (stereo not drawn) yielded a Concentration in [10] of 6.5 nM/g. The same molecule came in with a Paraparetic mice in [8] of 40%. The pIC50 in [1] (Rattus norvegicus, Brain) was 6.30. This molecule came in with an inhibition in vivo at 20 µmol/kg in test [3] of 57%. In [7], the Rate constant was determined as 90000 M⁻¹ s⁻¹.
